Experimental data as given in ChEMBL document CHEMBL4261585, “Synthesis of 1,2,3-triazole linked 4(3H)-Quinazolinones as potent antibacterial agents against multidrug-resistant Staphylococcus aureus” (Eur J Med Chem, 2018).
Values after ≈ are worked out from the molar mass of the structure shown. Where a SMILES comes first, the peptide text is derived from it. Bridges are numbered along the chain shown (N, C = ends). [ ]: non-standard residue; d: D form. Dab = NCC[C@H](N)C(=O)O

Columns and labels:
Format in all cases: functional
[1] = tested on: Staphylococcus aureus; test: Antibacterial activity against Staphylococcus aureus ATCC 29213 after 16 to 18 hrs by CLSI method
Outline: (§1)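 Broth microdilution MIC per CLSI. A single colony from Mueller-Hinton agar is grown overnight in cation-supplemented Mueller-Hinton broth (37 °C, shaking, 18–24 h). Incubation is 37 °C for 16–18 h. MIC is the lowest concentration with no visible growth. Three independent runs, each in duplicate.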

[2] = tested on: Escherichia coli; test: Antibacterial activity against Escherichia coli ATCC 25922 after 16 to 18 hrs by CLSI method; outline: as §1
[3] = tested on: Klebsiella pneumoniae; test: Antibacterial activity against Klebsiella pneumoniae ATCC BAA-1705 after 16 to 18 hrs by CLSI method; outline: as §1
[4] = tested on: Acinetobacter baumannii; test: Antibacterial activity against Acinetobacter baumannii BAA-1605 after 16 to 18 hrs by CLSI method; outline: as §1
[5] = tested on: Pseudomonas aeruginosa; test: Antibacterial activity against Pseudomonas aeruginosa ATCC 27853 after 16 to 18 hrs by CLSI method; outline: as §1
[6] = tested on: Mycolicibacterium fortuitum; test: Antimycobacterial activity against Mycobacterium fortuitum by pesto blue-dye based broth microdilution assay
[7] = tested on: Mycobacteroides chelonae; test: Antimycobacterial activity against Mycobacterium chelonae by pesto blue-dye based broth microdilution assay
[8] = tested on: Mycobacteroides abscessus; test: Antimycobacterial activity against Mycobacterium abscessus by pesto blue-dye based broth microdilution assay
[9] = tested on: Mycobacterium tuberculosis; test: Antimycobacterial activity against Mycobacterium tuberculosis H37Rv ATCC 27294 after 7 days by pesto blue-dye based broth microdilution assay; conditions: H37Rv ATCC 27294, 168 h
Outline: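 Broth microdilution in Middlebrook 7H9 with 10% ADC-Tween-80 (0.2% glycerol, 0.05% Tween-80). Compound is added from 10 mg/mL DMSO stocks as two-fold dilutions, 64–0.5 mg/L. Plates are incubated 7 days at 37 °C and read with PrestoBlue resazurin dye. MIC is the lowest concentration inhibiting visible growth, three replicates in duplicate.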

| SMILES | MIC [1] | MIC [2] | MIC [3] | MIC [4] | MIC [5] | MIC [6] | MIC [7] | MIC [8] | MIC [9] |
| --- | --- | --- | --- | --- | --- | --- | --- | --- | --- |
| Cc1cc(-n2cc(COc3cccc(-n4c(C)nc5ccccc5c4=O)c3)nn2)cc(C)c1C | > 64 µg/mL | > 64 µg/mL | > 64 µg/mL | > 64 µg/mL | > 64 µg/mL | > 64 µg/mL | > 64 µg/mL | > 64 µg/mL | > 64 µg/mL |
| Cc1nc2ccccc2c(=O)n1-c1cccc(OCc2cn(-c3cccc(O)c3)nn2)c1 | > 64 µg/mL | > 64 µg/mL | > 64 µg/mL | > 64 µg/mL | > 64 µg/mL | > 64 µg/mL | > 64 µg/mL | > 64 µg/mL | > 64 µg/mL |
| N#Cc1ccc(/C=C/c2nc3ccccc3c(=O)n2-c2cccc(OCc3cn(Cc4ccc(Br)cc4)nn3)c2)cc1 | 16 µg/mL (≈ 26 µM) | > 64 µg/mL | > 64 µg/mL | > 64 µg/mL | > 64 µg/mL | > 64 µg/mL | > 64 µg/mL | > 64 µg/mL | > 64 µg/mL |
| N#Cc1ccc(/C=C/c2nc3ccccc3c(=O)n2-c2ccc(OCc3cn(Cc4ccc(Br)cc4)nn3)cc2)cc1 | > 64 µg/mL | > 64 µg/mL | > 64 µg/mL | > 64 µg/mL | > 64 µg/mL | > 64 µg/mL | > 64 µg/mL | > 64 µg/mL | > 64 µg/mL |
| COc1ccc(-n2cc(COc3cccc(-n4c(C)nc5ccccc5c4=O)c3)nn2)cc1 | > 64 µg/mL | > 64 µg/mL | > 64 µg/mL | > 64 µg/mL | > 64 µg/mL | > 64 µg/mL | > 64 µg/mL | > 64 µg/mL | > 64 µg/mL |
| Cc1nc2ccccc2c(=O)n1-c1cccc(OCc2cn(-c3ccc(F)c(Cl)c3)nn2)c1 | > 64 µg/mL | > 64 µg/mL | > 64 µg/mL | > 64 µg/mL | > 64 µg/mL | > 64 µg/mL | > 64 µg/mL | > 64 µg/mL | > 64 µg/mL |
| N#Cc1ccc(/C=C/c2nc3ccccc3c(=O)n2-c2cccc(OCc3cn(-c4ccc(C(F)(F)F)cc4)nn3)c2)cc1 | 4 µg/mL (≈ 6.77 µM) | > 64 µg/mL | > 64 µg/mL | > 64 µg/mL | > 64 µg/mL | > 64 µg/mL | > 64 µg/mL | > 64 µg/mL | > 64 µg/mL |
| Cc1cccc2c(=O)n(-c3cccc(OCc4cn(-c5cccc(Cl)c5)nn4)c3)c(C)nc12 | > 64 µg/mL | > 64 µg/mL | > 64 µg/mL | > 64 µg/mL | > 64 µg/mL | > 64 µg/mL | > 64 µg/mL | > 64 µg/mL | > 64 µg/mL |
| N#Cc1ccc(/C=C/c2nc3ccccc3c(=O)n2-c2cccc(OCc3cn(-c4cccc(C(=O)O)c4)nn3)c2)cc1 | 4 µg/mL (≈ 7.06 µM) | > 64 µg/mL | > 64 µg/mL | > 64 µg/mL | > 64 µg/mL | > 64 µg/mL | > 64 µg/mL | > 64 µg/mL | > 64 µg/mL |
| Cc1nc2ccccc2c(=O)n1-c1cccc(OCc2cn(-c3ccc(C(=O)O)cc3)nn2)c1 | > 64 µg/mL | > 64 µg/mL | > 64 µg/mL | > 64 µg/mL | > 64 µg/mL | > 64 µg/mL | > 64 µg/mL | > 64 µg/mL | > 64 µg/mL |
| CCC(C)(C)c1ccc(OCc2cn(-c3cccc(-n4c(C)nc5ccccc5c4=O)c3)nn2)cc1 | > 64 µg/mL | > 64 µg/mL | > 64 µg/mL | > 64 µg/mL | > 64 µg/mL | > 64 µg/mL | > 64 µg/mL | > 64 µg/mL | > 64 µg/mL |
| Cc1nc2ccccc2c(=O)n1-c1cccc(OCc2cn(-c3ccc(Cl)cc3)nn2)c1 | > 64 µg/mL | > 64 µg/mL | > 64 µg/mL | > 64 µg/mL | > 64 µg/mL | > 64 µg/mL | > 64 µg/mL | > 64 µg/mL | > 64 µg/mL |
| O=c1c2ccccc2nc(/C=C/c2ccc(Cl)cc2)n1-c1cccc(-n2cc(-c3ccccc3)nn2)c1 | > 64 µg/mL | > 64 µg/mL | > 64 µg/mL | > 64 µg/mL | > 64 µg/mL | > 64 µg/mL | > 64 µg/mL | > 64 µg/mL | > 64 µg/mL |
| Cc1cc([N+](=O)[O-])ccc1-n1cc(COc2cccc(-n3c(C)nc4ccccc4c3=O)c2)nn1 | > 64 µg/mL | > 64 µg/mL | > 64 µg/mL | > 64 µg/mL | > 64 µg/mL | > 64 µg/mL | > 64 µg/mL | > 64 µg/mL | 32 µg/mL (≈ 68.3 µM) |
| Cc1nc2ccccc2c(=O)n1-c1cccc(OCc2cn(-c3ccc(O)cc3)nn2)c1 | > 64 µg/mL | > 64 µg/mL | > 64 µg/mL | > 64 µg/mL | > 64 µg/mL | > 64 µg/mL | > 64 µg/mL | > 64 µg/mL | 64 µg/mL (≈ 150 µM) |
| N#Cc1ccc(/C=C/c2nc3ccccc3c(=O)n2-c2cccc(-n3cc(-c4ccccc4)nn3)c2)cc1 | > 64 µg/mL | > 64 µg/mL | > 64 µg/mL | > 64 µg/mL | > 64 µg/mL | > 64 µg/mL | > 64 µg/mL | > 64 µg/mL | > 64 µg/mL |
| Cc1cccc(-n2cc(COc3cccc(-n4c(C)nc5ccccc5c4=O)c3)nn2)c1 | > 64 µg/mL | > 64 µg/mL | > 64 µg/mL | > 64 µg/mL | > 64 µg/mL | > 64 µg/mL | > 64 µg/mL | > 64 µg/mL | > 64 µg/mL |
| O=c1c2ccccc2nc(/C=C/c2ccc(Cl)cc2)n1-c1cccc(OCc2cn(-c3cccc(F)c3)nn2)c1 | 4 µg/mL (≈ 7.27 µM) | > 64 µg/mL | > 64 µg/mL | > 64 µg/mL | > 64 µg/mL | > 64 µg/mL | > 64 µg/mL | > 64 µg/mL | > 64 µg/mL |
| COc1cc(-n2cc(COc3cccc(-n4c(C)nc5ccccc5c4=O)c3)nn2)cc(OC)c1OC | > 64 µg/mL | > 64 µg/mL | > 64 µg/mL | > 64 µg/mL | > 64 µg/mL | > 64 µg/mL | > 64 µg/mL | > 64 µg/mL | > 64 µg/mL |
| COc1ccc(-n2cc(COc3cccc(-n4c(/C=C/c5ccc(C#N)cc5)nc5ccccc5c4=O)c3)nn2)cc1 | 4 µg/mL (≈ 7.24 µM) | > 64 µg/mL | > 64 µg/mL | > 64 µg/mL | > 64 µg/mL | > 64 µg/mL | > 64 µg/mL | > 64 µg/mL | > 64 µg/mL |
| Cc1nc2ccccc2c(=O)n1-c1cccc(OCc2cn(-c3cccc(C(=O)O)c3)nn2)c1 | > 64 µg/mL | > 64 µg/mL | > 64 µg/mL | > 64 µg/mL | > 64 µg/mL | > 64 µg/mL | > 64 µg/mL | > 64 µg/mL | > 64 µg/mL |
| Cc1ccc(C)c(OCc2cn(-c3cccc(-n4c(C)nc5ccccc5c4=O)c3)nn2)c1 | > 64 µg/mL | > 64 µg/mL | > 64 µg/mL | > 64 µg/mL | > 64 µg/mL | > 64 µg/mL | > 64 µg/mL | > 64 µg/mL | > 64 µg/mL |
| N#Cc1ccc(/C=C/c2nc3ccccc3c(=O)n2-c2cccc(OCc3cn(-c4cccc(F)c4)nn3)c2)cc1 | 0.5 µg/mL (≈ 0.925 µM) | > 64 µg/mL | > 64 µg/mL | > 64 µg/mL | > 64 µg/mL | > 64 µg/mL | > 64 µg/mL | > 64 µg/mL | > 64 µg/mL |
| Cc1cccc2c(=O)n(-c3cccc(OCc4cn(-c5cccc(Cl)c5)nn4)c3)c(/C=C/c3ccc(C#N)cc3)nc12 | > 64 µg/mL | > 64 µg/mL | > 64 µg/mL | > 64 µg/mL | > 64 µg/mL | > 64 µg/mL | > 64 µg/mL | > 64 µg/mL | > 64 µg/mL |
| Cc1ccc(-n2cc(COc3cccc(-n4c(C)nc5ccccc5c4=O)c3)nn2)cc1[N+](=O)[O-] | > 64 µg/mL | > 64 µg/mL | > 64 µg/mL | > 64 µg/mL | > 64 µg/mL | > 64 µg/mL | > 64 µg/mL | > 64 µg/mL | > 64 µg/mL |
| Cc1nc2ccccc2c(=O)n1-c1cccc(-n2cc(-c3ccccc3)nn2)c1 | > 64 µg/mL | > 64 µg/mL | > 64 µg/mL | > 64 µg/mL | > 64 µg/mL | > 64 µg/mL | > 64 µg/mL | > 64 µg/mL | > 64 µg/mL |
| Cc1nc2ccccc2c(=O)n1-c1cccc(OCc2cn(-c3cccc(Cl)c3)nn2)c1 | > 64 µg/mL | > 64 µg/mL | > 64 µg/mL | > 64 µg/mL | > 64 µg/mL | > 64 µg/mL | > 64 µg/mL | > 64 µg/mL | > 64 µg/mL |
| CCC(C)(C)c1ccc(OCc2cn(-c3cccc(-n4c(/C=C/c5ccc(C#N)cc5)nc5ccccc5c4=O)c3)nn2)cc1 | > 64 µg/mL | > 64 µg/mL | > 64 µg/mL | > 64 µg/mL | > 64 µg/mL | > 64 µg/mL | > 64 µg/mL | > 64 µg/mL |  |
| NNC(=O)c1ccncc1 [ISONIAZID] |  |  |  |  |  |  |  |  | 0.03 µg/mL (≈ 0.219 µM) |
| CC(C)C[C@@H]1NC(=O)[C@@H](Cc2ccccc2)NC(=O)[C@H](CCN)NC(=O)[C@@H](NC(=O)[C@H](CCN)NC(=O)[C@@H](N)[C@@H](C)O)CCNC(=O)[C@H]([C@@H](C)O)NC(=O)[C@H](CCN)NC(=O)[C@H](CCN)NC1=O [POLYMYXIN B NONAPEPTIDE] (H-T[Dab][Dab][Dab][dF]L[Dab][Dab]T; lactam 3-C) |  | > 128 µg/mL |  | > 128 µg/mL |  |  |  |  |  |
